Assay results from ChEMBL document CHEMBL3046179, “Study on the anthraquinones separated from the cultivation of Trichoderma harzianum strain Th-R16 and their biological activity” (J Agric Food Chem, 2009).
Structures can show the parent of a compound that is named as a salt.

How the values were obtained:
Escherichia coli [1] = experiment: Antibacterial activity against Escherichia coli using 50 uL of compound solution from 500 ug/mL stock solution after 24 hr by agar disk diffusion method; format: functional
Procedure, shortened: (§1)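 Agar disk diffusion. Plates were spread with 1 mL culture containing 1 × 10^7 CFU: S. aureus and E. coli on tryptic soy agar, B. cereus and P. aeruginosa on nutrient agar. Each 8 mm filter-paper disc was blotted with 50 μL of a 500 μg/mL sample. Kanamycin sulfate 50 μg/mL discs were the positive control. Plates ran 24 h at 37 °C, and inhibition-zone diameter was measured in triplicate.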

Staphylococcus aureus [2] = experiment: Antibacterial activity against Staphylococcus aureus using 50 uL of compound solution from 500 ug/mL stock solution after 24 hr by agar disk diffusion method; format: functional; procedure, shortened: as §1
Pseudomonas aeruginosa [3] = experiment: Antibacterial activity against Pseudomonas aeruginosa using 50 uL of compound solution from 500 ug/mL stock solution after 24 hr by agar disk diffusion method; format: functional; procedure, shortened: as §1
Bacillus cereus [4] = experiment: Antibacterial activity against Bacillus cereus using 50 uL of compound solution from 500 ug/mL stock solution after 24 hr by agar disk diffusion method; format: functional; procedure, shortened: as §1
Botrytis cinerea [5] = experiment: Antifungal activity against Botryotinia fuckeliana assessed as growth inhibition at 500 ug/mL after 4 days; format: functional; conditions: 96 h, read-out: GI
Procedure, shortened: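 Mycelial plug of B. cinerea was placed at the centre of PDA dishes containing test sample at 25 to 500 μg/mL. Colony diameter (mm) was read after 4 days, in triplicate.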

Rhizoctonia solani [6] = experiment: Antifungal activity against Rhizoctonia solani assessed as growth inhibition at 500 ug/mL after 2 days; format: functional; conditions: 48 h, read-out: GI
Procedure, shortened: (§2)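 Rhizoctonia solani plugs were set centrally on PDA dishes holding test sample at 25 to 500 μg/mL. Mycelial diameter (mm) was measured after 2 days, in triplicate.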

Staphylococcus aureus [7] = experiment: Antibacterial activity against Staphylococcus aureus after 24 hr by agar disk diffusion method; format: functional, organism-based; procedure, shortened: as §1
Rhizoctonia solani [8] = experiment: Antifungal activity against Rhizoctonia solani assessed as inhibition of mycelium growth after 2 days; format: functional, organism-based; procedure, shortened: as §2
Botrytis cinerea [9] = experiment: Antifungal activity against Botryotinia fuckeliana as inhibition of mycelium growth after 4 days; format: functional, organism-based
Procedure, shortened: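 Mycelial plugs of the pathogen placed at the centre of PDA Petri dishes holding 10 mL of test sample at 25 to 500 μg/mL. Mycelial diameter (mm) measured after 4 days for B. cinerea. Run in triplicate.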

Staphylococcus aureus [10] = experiment: Antibacterial activity against Staphylococcus aureus at 50 ug/mL after 24 hr by agar disk diffusion method; format: functional; conditions: read-out: DIZ
Bacillus cereus [11] = experiment: Antibacterial activity against Bacillus cereus at 50 ug/mL after 24 hr by agar disk diffusion method; format: functional; conditions: read-out: DIZ
Pseudomonas aeruginosa [12] = experiment: Antibacterial activity against Pseudomonas aeruginosa at 50 ug/mL after 24 hr by agar disk diffusion method; format: functional; conditions: read-out: DIZ
Escherichia coli [13] = experiment: Antibacterial activity against Escherichia coli at 50 ug/mL after 24 hr by agar disk diffusion method; format: functional; conditions: read-out: DIZ

SMILES | diameter of the inhibition zone (DIZ) (Escherichia coli [1]) [mm] | diameter of the inhibition zone (DIZ) (Staphylococcus aureus [2]) [mm] | diameter of the inhibition zone (DIZ) (Pseudomonas aeruginosa [3]) [mm] | diameter of the inhibition zone (DIZ) (Bacillus cereus [4]) [mm] | inhibition of growth at 500 µg/mL (Botrytis cinerea [5]) [%] | inhibition of growth at 500 µg/mL (Rhizoctonia solani [6]) [%] | IC50 (Staphylococcus aureus [7]) [µM] | growth inhibition (GI) (Rhizoctonia solani [8]) | growth inhibition (GI) (Botrytis cinerea [9]) | zone of inhibition at 50 µg/mL (Staphylococcus aureus [10]) [mm] | zone of inhibition at 50 µg/mL (Bacillus cereus [11]) [mm] | zone of inhibition at 50 µg/mL (Pseudomonas aeruginosa [12]) [mm] | zone of inhibition at 50 µg/mL (Escherichia coli [13]) [mm]
Cc1cc(O)c2c(c1)C(=O)c1cccc(O)c1C2=O [CHRYSOPHANOL] | <10 | <10 | <10 | <10 | 22.5 | 21.2 |  |  |  |  |  |  | 
Cc1cc(O)c2c(c1)C(=O)c1ccccc1C2=O [PACHYBASIN] | <10 | 10.33 | <10 | <10 | 6 | 13.9 |  |  |  |  |  |  | 
O=C1c2cc(CO)cc(O)c2C(=O)c2cccc(O)c21 | <10 | 17.67 | <10 | 10.66 | 53.7 | 25.4 | 117 | Dose-dependent effect |  |  |  |  | 
O=C1c2ccc(O)cc2C(=O)c2c(O)cc(CO)cc21 | <10 | 14.33 | <10 | <10 | 92.8 | 67.3 | 221 |  | Dose-dependent effect |  |  |  | 
O=C1c2ccccc2C(=O)c2c(O)cc(CO)cc21 [OMEGA-HYDROXYPACHYBASIN] | <10 | 20 | <10 | 11 | 47.3 | 41.5 | 123 |  |  |  |  |  | 
Cc1cc(O)c2c(c1)C(=O)c1cc(O)cc(O)c1C2=O [EMODIN] | <10 | 11 | <10 | 10 | 51.7 | 39 | 46.3 |  | Dose-dependent effect |  |  |  | 
NC[C@H]1O[C@H](O[C@H]2[C@H](O)[C@@H](O[C@H]3O[C@H](CO)[C@@H](O)[C@H](N)[C@H]3O)[C@H](N)C[C@@H]2N)[C@H](O)[C@@H](O)[C@@H]1O [KANAMYCIN SULFATE] |  |  |  |  |  |  |  |  |  | 13 | 15 | 13 | 12
